Measurements from paper PMC9072715 (RSC Advances, 2019).

Columns and labels:
rabbit erythrocytes = experiment: Hemolysis of red blood cells assay; type: cell-based, NewZealand rabbit; conditions: 10% rabbit erythrocyte suspension, 3 to 48 μM, 4 hours, room temperature
Summary of the method: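 Heparinized blood came from a healthy New Zealand rabbit. Erythrocytes were washed three times in saline and diluted to a 10% suspension. The suspension was mixed 1:1 by volume with sample solution (0–48 μM test compound) and left 4 h at room temperature. Hemolysis was then assessed by observation.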

MCF-7 cells = experiment: CCK-8 anti-proliferative assay, MCF-7; type: cell-based, human; conditions: read-out: IC50 MCF-7; MCF-7, CCK-8, 48 h
Summary of the method: (§1)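 Log-phase cells in DMEM were plated at 1 × 10^4 per well and allowed 12 h at 37 °C and 5% CO2. Test compounds (0–80 μM) were added for 48 h. Medium was replaced with medium containing 10% CCK-8 for 4 h, and A450 was read. Percent inhibition was calculated against the untreated control and doxorubicin (positive control), and IC50 was obtained by curve fitting.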

HeLa cells = experiment: CCK-8 anti-proliferative assay, HeLa; type: cell-based; conditions: Homo sapiens, 48 h, read-out: IC50 HeLa, HeLa, CCK-8, 48 h
Summary of the method: as §1

Compound | Hemolytic effect (rabbit erythrocytes) | IC50 (MCF-7 cells) [µM] | IC50 (HeLa cells) [µM]
C/C=C(\C)C(=O)O[C@H]1[C@H](OC(C)=O)[C@]2(CO)[C@H](O)C[C@]3(C)C(=CC[C@@H]4[C@@]5(C)CC[C@H](O[C@@H]6O[C@H](C(=O)O)[C@@H](O[C@@H]7O[C@H](CO)[C@@H](O)[C@H](O)[C@H]7O)[C@H](O)[C@H]6O[C@@H]6O[C@H](CO)[C@@H](O)[C@H](O)[C@H]6O)[C@](C)(CO)[C@@H]5CC[C@]43C)[C@@H]2CC1(C)C [Compound 6, Escin Ia] | showed hemolytic effect at 24 and 48 μM | – | –
C/C=C(/C)C(=O)O[C@H]1[C@H](OC(C)=O)[C@]2(CO)[C@H](O)C[C@]3(C)C(=CC[C@@H]4[C@@]5(C)CC[C@H](O[C@@H]6O[C@H](C(=O)O)[C@@H](O[C@@H]7O[C@H](CO)[C@@H](O)[C@H](O)[C@H]7O)[C@H](O)[C@H]6O[C@@H]6O[C@H](CO)[C@@H](O)[C@H](O)[C@H]6O)[C@](C)(CO)[C@@H]5CC[C@]43C)[C@@H]2CC1(C)C [Compound 7, Escin Ib] | – | > 80 | 55
